This is an account of results in ChEMBL document CHEMBL1150316, “Arylethynyltriazole acyclonucleosides inhibit hepatitis C virus replication” (Bioorg Med Chem Lett, 2008).

For data set [1], the system named is Hepatitis C virus. The experiment in a line: Antiviral activity against Hepatitis C virus infected human Huh-5-2 cells assessed as inhibition of luciferase activity after 4 days by RNA replicon assay. The class given is functional, organism-based, Hepacivirus hominis. To be noted: Huh-5-2, 96 h. An outline of the steps:
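Huh-5-2 subgenomic HCV replicon cells seeded 5000/well in complete DMEM with 250 µg/mL G418, 24 h at 37 °C (5% CO2). Threefold serial compound dilutions then added in DMEM without G418, 4 days at 37 °C. Replication read as luciferase activity (Steady-Glo). EC50 = concentration giving 50% inhibition of luciferase signal.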
For orientation: In antiviral work, replicon cells carry a viral genome segment that copies itself.

The nature of data set [2]: Cytotoxicity against human Huh-5-2 cells. It is filed as cell-based. An outline of the steps: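 Exponentially growing Huh-5-2 cells treated with compound. CC50 taken as the concentration that inhibits cell proliferation by 50%.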
The test system of data set [3] is Huh-5-2. Kind of data set: Cytotoxicity against human Huh-5-2 cells at 50 ug/ml. It is filed as cell-based.
Data set [4] has as its system PC-3. Kind of data set: Cytotoxicity against human PC3 cells upto 200 uM by MTT assay. The class given is functional, cell-based. The method, boiled down:
(§1)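 MiaPaCa, Capan-2 and PC-3 cells tested by MTT assay at concentrations up to 200 µM.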
On the technique in general: Formazan colour is commonly taken as a measure of viable cells.

In data set [5] the test system is Capan-2. Kind of data set: Cytotoxicity against human Capan2 cells upto 200 uM by MTT assay. It is filed as functional, cell-based. An outline of the steps:
as §1

Data set [6] has as its system PaCa. Kind of data set: Cytotoxicity against human MIA PaCa cells upto 200 uM by MTT assay. The class given is functional, cell-based. The method, boiled down:
as §1

Data set [7] deals with Hepatitis C virus. Kind of data set: Antiviral activity against Hepatitis C virus infected human Huh-9-13 cells assessed as reduction of HCV RNA level after 4 days by RT-PCR. It is filed as functional, organism-based, Hepacivirus hominis. To be noted: 96 h. The method, boiled down:
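Huh-9-13 replicon cells seeded 5000/well in complete DMEM with 1,000 µg/mL G418, 24 h at 37 °C. Threefold serial compound dilutions added in DMEM without G418, 4 days at 37 °C. Monolayers PBS-washed, lysed in RLT buffer, replicon RNA measured by quantitative real-time PCR. EC50 = 50% reduction in HCV RNA versus untreated control.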

Structures are written as SMILES. Values after ≈ are worked out from the molar mass of the structure shown.

The EC50 is the midpoint of the concentration-response curve. As usually defined, the CC50 is the concentration at which the toxic effect on the cells reaches its halfway point. Higher therefore signals better tolerance by the cells. Regarding `NC(=O)c1nc(C#Cc2ccc(C(F)(F)F)cc2)n(COCCO)n1`, the EC50 in data set [1] amounted to 5 µg/mL (≈ 14.1 µM). The same compound returned a CC50 in data set [2] of 20 µg/mL (≈ 56.5 µM).
Taken in the same sequence, the figures for `NC(=O)c1nc(C#CC2=CCCCC2)n(COCCO)n1` were greater than 50 µg/mL and greater than 50 µg/mL.
In the same order, the values of `NC(=O)c1ncn([C@@H]2O[C@H](CO)[C@@H](O)[C@H]2O)n1` [RIBAVIRIN] are 7 µg/mL (≈ 28.7 µM) and 21 µg/mL (≈ 86 µM).
Taken in the same sequence, the figures for `NC(=O)c1nc(C#CC2(O)CCCCC2)n(COCCO)n1` were greater than 50 µg/mL and greater than 50 µg/mL.
In the case of `NC(=O)c1nc(C#Cc2cccc(F)c2)n(COCCO)n1`, the EC50 in data set [1] came out at 10 µg/mL (≈ 32.9 µM). Also, in data set [2], the CC50 came out at 29 µg/mL (≈ 95.3 µM).
`NC(=O)c1nc(C#CC2(O)CCCC2)n(COCCO)n1`: in data set [1], the EC50 was greater than 50 µg/mL. Also, in data set [2], the CC50 was greater than 50 µg/mL.
`CCCCCc1ccc(C#Cc2nc(C(N)=O)nn2COCCO)cc1`: the EC50 in data set [1] is 22 µg/mL (≈ 61.7 µM). The CC50 in data set [2] is 25 µg/mL (≈ 70.1 µM).
For `Cc1ccc(C#Cc2nc(C(N)=O)nn2COCCO)cc1`, the EC50 in data set [1] came out at 16 µg/mL (≈ 53.3 µM). For the same compound, the CC50 in data set [2] was greater than 50 µg/mL. This compound had an Activity in data set [3] of less than 80%.
Consider `COc1ccc(C#Cc2nc(C(N)=O)nn2COCCO)cc1`, for which the EC50 in data set [1] was greater than 50 µg/mL. In data set [2], this compound yielded a CC50 greater than 50 µg/mL.
As to `NC(=O)c1nc(C#Cc2ccc(F)cc2)n(COCCO)n1`, the Activity entry in data set [4], in data set [5] and in data set [6] was “Not toxic” each time. Also, the EC50 in data set [1] was found to be 22 µg/mL (≈ 72.3 µM). In addition, the CC50 in data set [2] is greater than 50 µg/mL.
`NC(=O)c1nc(C#Cc2ccccc2F)n(COCCO)n1`: the EC50 in data set [1] was found to be 20 µg/mL (≈ 65.7 µM). This compound registered a CC50 in data set [2] greater than 50 µg/mL. In data set [3], the Activity is on record as less than 80%.
`NC(=O)c1nc(C#CCCCCl)n(COCCO)n1`: the EC50 in data set [1] is greater than 50 µg/mL. Also, in data set [2], the CC50 is greater than 50 µg/mL.
Consider `NC(=O)c1nc(C#Cc2ccccc2)n(COCCO)n1`, for which the Activity entry in data set [4], in data set [5] and in data set [6] was “Not toxic” in each case. Besides, the EC50 in data set [1] was 18 µg/mL (≈ 62.9 µM); in data set [7], greater than 50 µg/mL. The compound also registered a CC50 in data set [2] greater than 50 µg/mL.
